Values after ≈ are worked out from the molar mass of the structure shown.
Experiments:
[1] = Metabolic stability in human hepatocytes assessed as parent compound remaining incubated for 30 mins by LC-MS/MS analysis; type: ADME, cell-based, Hepatocyte; settings: read-out: Stabilty
Outline: (§1)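 Hepatocytes from male ICR/CD-1 mice, male Sprague-Dawley rats, or mixed human donors. Parent compound measured after 30 min incubation and normalised to the time-zero concentration.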

DPP8/9 = DPP8/9 (Homo sapiens, UniProt Q6V1X1+Q86TI2); test: Inhibition of recombinant human DPP8/9 expressed in Rosetta cells at 10 uM using Gly-Pro-p-nitroanilide as substrate incubated for 1 hr relative to control; settings: probe Gly-Pro-p-nitroanilide
[2] = Metabolic stability in Sprague-Dawley rat hepatocytes assessed as parent compound remaining incubated for 30 mins by LC-MS/MS analysis; type: ADME, cell-based, Hepatocyte; settings: read-out: Stabilty; outline: as §1
[3] = molecular target: T1, Glucose-dependent insulinotropic receptor (Homo sapiens) (UniProt Q8TDV5); test: Agonist activity at CREB-LBD and Gal4-DBD fused recombinant human GPR119 expressed in HEK293 cells at 1 uM by firefly luciferase assay relative to AR231453; type: functional, cell-based; settings: filed as agonist
T1 sequence (whole entry): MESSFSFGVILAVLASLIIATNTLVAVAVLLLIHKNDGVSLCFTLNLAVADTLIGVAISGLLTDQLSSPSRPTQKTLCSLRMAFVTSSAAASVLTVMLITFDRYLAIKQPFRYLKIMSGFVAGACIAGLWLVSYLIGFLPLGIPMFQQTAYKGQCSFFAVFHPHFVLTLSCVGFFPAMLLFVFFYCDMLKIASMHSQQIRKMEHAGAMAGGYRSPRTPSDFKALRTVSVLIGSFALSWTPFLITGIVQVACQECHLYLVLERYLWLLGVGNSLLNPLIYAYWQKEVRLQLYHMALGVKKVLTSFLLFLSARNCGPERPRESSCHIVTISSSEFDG
Outline: (§2)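 HEK293 cells transiently transfected with human GPR119, a Gal4-DBD/CREB-LBD fusion and a Gal4 UAS-driven luciferase reporter, then treated with compound (DMSO vehicle). Firefly luciferase luminescence read. Activation fold = compound/vehicle, expressed as percent of the AR231453 activation fold. EC50 obtained by curve fitting.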

Vero = test: Cytotoxicity against African green monkey Vero cells incubated for 48 hrs by MTT assay; settings: Chlorocebus sabaeus
[4] = Metabolic stability in ICR/CD-1 mouse hepatocytes assessed as parent compound remaining incubated for 30 mins by LC-MS/MS analysis; type: ADME, cell-based, Hepatocyte; settings: read-out: Stabilty; outline: as §1
[5] = molecular target: T2, Glucose-dependent insulinotropic receptor (Homo sapiens, UniProt Q8TDV5); test: Agonist activity at CREB-LBD and Gal4-DBD fused recombinant human GPR119 expressed in HEK293 cells by firefly luciferase assay; type: functional, cell-based; outline: as §2
T2 sequence (Q8TDV5 whole entry): T1 sequence (whole entry)

Mus musculus = test: Antidiabetic activity in ICR mouse assessed as reduction in blood glucose AUC at 10 mg/kg, po administered as single dose followed by glucose challenge measured upto 120 mins by OGTT relative to control; type: functional; parameters: scale not given: the % may be the effect or the level left; settings: time min <=120
Outline: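 ICR mice were fasted overnight and dosed by oral gavage, with distilled water as vehicle, before an oral glucose load of 2 g/kg. Tail-tip blood was sampled at 0, 30, 60 and 120 min and glucose measured by the glucose oxidase method. AUC was compared with the vehicle group. n = 10 per group, mean ± SEM.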

[6] = AUC(0 to infinity) in Sprague-Dawley rat plasma at 30 mg/kg, po measured up to 24 hrs; type: ADME, organism-based; parameters: route oral, dose 30 mg/kg, time <=24
Outline: (§3)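 Male SD rats (180–200 g), three per route, dosed as free base content. Oral formulation in 0.5% carboxymethyl cellulose; intravenous formulation in normal saline. Sampling at 5, 15, 30 min and 1, 1.5, 2, 4, 6, 8, 12, 24 h; plasma kept at -80 °C. Non-compartmental parameters; F = (AUCpo×dose iv)/(AUCiv×dose po).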

[7] = Mean residence time (0 to infinity) in Sprague-Dawley rat at 30 mg/kg, po measured up to 24 hrs; type: ADME, organism-based; settings: in vivo; outline: as §3
[8] = AUC(0 to t) in Sprague-Dawley rat plasma at 30 mg/kg, po measured up to 24 hrs; type: ADME, organism-based; parameters: route oral, dose 30 mg/kg, time <=24; outline: as §3
[9] = Mean residence time (0 to infinity) in ICR mouse at 20 mg/kg, po measured up to 24 hrs; type: ADME, organism-based; settings: in vivo
Outline: (§4)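 Male ICR mice (26–27 g), three per route. Oral dose given as a 2 mg/mL suspension in 0.5% carboxymethyl cellulose; intravenous dose as 0.4 mg/mL in 30% SBECD with 1 mol/L HCl. Blood taken at 5, 15, 30 min and 1, 2, 4, 7, 24 h; plasma stored at -80 °C. Non-compartmental analysis; F = (AUCpo×dose iv)/(AUCiv×dose po).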

[10] = AUC(0 to t) in ICR mouse plasma at 2 mg/kg, iv measured up to 24 hrs; type: ADME, organism-based; parameters: route intravenous, dose 2 mg/kg, time <=24; outline: as §4
[11] = Cmax in ICR mouse plasma at 2 mg/kg, iv measured up to 24 hrs; type: ADME, organism-based; parameters: route intravenous, dose 2 mg/kg, time <=24; outline: as §4
[12] = Elimination half life in ICR mouse plasma at 2 mg/kg, iv measured up to 24 hrs; type: ADME, organism-based; settings: read-out: beta t1/2 (converted); outline: as §4
[13] = Elimination half life in ICR mouse plasma at 20 mg/kg, po measured up to 24 hrs; type: ADME, organism-based; settings: read-out: beta t1/2 (converted); outline: as §4
[14] = Oral bioavailability in ICR mouse at 20 mg/kg; type: ADME, organism-based; settings: in vivo; outline: as §4
[15] = Elimination half-life in Sprague-Dawley rat plasma at 30 mg/kg, po measured up to 24 hrs; type: ADME, organism-based; settings: read-out: beta t1/2 (converted); outline: as §3
[16] = Mean residence time (0 to infinity) in ICR mouse at 2 mg/kg, iv measured up to 24 hrs; type: ADME, organism-based; settings: in vivo; outline: as §4
[17] = AUC(0 to infinity) in ICR mouse plasma at 20 mg/kg, po measured up to 24 hrs; type: ADME, organism-based; parameters: route oral, dose 20 mg/kg, time <=24; outline: as §4
[18] = AUC(0 to infinity) in ICR mouse plasma at 2 mg/kg, iv measured up to 24 hrs; type: ADME, organism-based; parameters: route intravenous, dose 2 mg/kg, time <=24; outline: as §4
[19] = Oral bioavailability in Sprague-Dawley rat at 30 mg/kg; type: ADME, organism-based; settings: in vivo; outline: as §3
[20] = Cmax in Sprague-Dawley rat plasma at 30 mg/kg, po measured up to 24 hrs; type: ADME, organism-based; parameters: route oral, dose 30 mg/kg, time <=24; outline: as §3
[21] = Cmax in ICR mouse plasma at 20 mg/kg, po measured up to 24 hrs; type: ADME, organism-based; parameters: route oral, dose 20 mg/kg, time <=24; outline: as §4
[22] = Tmax in ICR mouse plasma at 20 mg/kg, po measured up to 24 hrs; type: ADME, organism-based; outline: as §4
[23] = AUC(0 to t) in ICR mouse plasma at 20 mg/kg, po measured up to 24 hrs; type: ADME, organism-based; parameters: route oral, dose 20 mg/kg, time <=24; outline: as §4
[24] = Tmax in Sprague-Dawley rat plasma at 30 mg/kg, po measured up to 24 hrs; type: ADME, organism-based; outline: as §3

Activity [3] [%] | EC50 [5] [nM] | SMILES | remaining at 0.5 h [1] [%] | inhibition at 1 h, 10 µM (DPP8/9) [%] | remaining at 0.5 h [2] [%] | IC50 (Vero) [µg/mL] | remaining at 0.5 h [4] [%] | other results
85 | 3990 | CC#CCn1c(N2CCC[C@@H](N)C2)nc2c1c(=O)n(CCCN1CCN(c3ncc(CC)cn3)CC1)c(=O)n2C | – | – | – | – | – | –
90 | 4020 | CC#CCn1c(N2CCC[C@@H](N)C2)nc2c1c(=O)n(CCCN1CCN(c3ncc(C(F)(F)F)cn3)CC1)c(=O)n2C | – | – | – | – | – | –
81 | 1930 | CC#CCn1c(N2CCC[C@@H](N)C2)nc2c1c(=O)n(CCCN1CCN(c3nc(-c4ccccc4)ns3)CC1)c(=O)n2C | – | 1.6 | – | – | – | –
60 | 2560 | CC#CCn1c(N2CCC[C@@H](N)C2)nc2c1c(=O)n(CCCN1CCN(c3ncc(C)cn3)CC1)c(=O)n2C | – | – | – | – | – | –

Further lines, the molecule ahead of its results:

SMILES | Activity [3] [%] | EC50 [5] [nM] | remaining at 0.5 h [1] [%] | inhibition at 1 h, 10 µM (DPP8/9) [%] | remaining at 0.5 h [2] [%] | IC50 (Vero) [µg/mL] | remaining at 0.5 h [4] [%] | other results
CC#CCn1c(N2CCC[C@@H](N)C2)nc2c1c(=O)n(CCCN1CCC(n3cc(-c4ccccc4)nn3)CC1)c(=O)n2C | 47 | – | 68.1 | 0 | 19.7 | 25.9 (≈ 44.3 µM) | 21 | –
CC#CCn1c(N2CCC[C@@H](N)C2)nc2c1c(=O)n(CCCN1CCN(c3nc(-c4ccccc4)cs3)CC1)c(=O)n2C | 56 | 650 | 91.5 | 0 | 39.6 | 4.3 (≈ 7.15 µM) | 68.3 | –
COc1c(Nc2ccc(S(C)(=O)=O)nc2C)ncnc1OC1CCN(C(=O)OC(C)C)CC1 [ADP-597] | – | – | – | – | – | – | – | Activity (Mus musculus): 19.9%
CC#CCn1c(N2CCC[C@@H](N)C2)nc2c1c(=O)n(CCCN1CCC(c3nc(-c4ccccc4)cs3)CC1)c(=O)n2C | 83 | 3130 | – | 2.2 | – | – | – | –
CC(C)c1noc(C2CCN(c3ncnc(Nc4ccc(S(C)(=O)=O)cc4F)c3[N+](=O)[O-])CC2)n1 | 100 | 640 | – | – | – | – | – | –
CC#CCn1c(N2CCC[C@@H](N)C2)nc2c1c(=O)n(CCCN1CCN(c3nc(-c4ccccc4)no3)CC1)c(=O)n2C | – | 1400 | 101 | 0 | 23.8 | 46.6 (≈ 79.4 µM) | 32 | AUC(0-inf) [6]: 502 ng·h/mL; MRT inf [7]: 2.11 h; AUC(0-t) at 24 h [8]: 468 ng·h/mL; MRT inf [9]: 1.22 h; AUC(0-t) at 24 h [10]: 257 ng·h/mL; Cmax [11]: 850 ng/mL; half-life [12]: 98.4 min; half-life [13]: 63.6 min; bioavailability [14]: 12.2%; half-life [15]: 66.6 min; MRT inf [16]: 45.6 min; AUC(0-inf) [17]: 318 ng·h/mL; AUC(0-inf) [18]: 261 ng·h/mL; bioavailability [19]: 31.8%; Cmax [20]: 192 ng/mL; Cmax [21]: 213 ng/mL; Tmax [22]: 25.2 min; AUC(0-t) at 24 h [23]: 308 ng·h/mL; Tmax [24]: 1.17 h
N[C@@H](CC(=O)N1CCn2c(nnc2C(F)(F)F)C1)Cc1cc(F)c(F)cc1F [SITAGLIPTIN] | – | – | – | – | – | – | – | Activity (Mus musculus): 27.3%
CC#CCn1c(N2CCC[C@@H](N)C2)nc2c1c(=O)n(CCCN1CCC(c3nc(-c4ccccc4)c[nH]3)CC1)c(=O)n2C | 65 | 600 | 84 | 5.1 | 21.7 | 35.2 (≈ 60.3 µM) | 69.4 | –
